The source made the active and inactive calls. No cut-off for these calls is given here.
Legend:
[1] = Drug uptake in rat RGK1 cells at 2.5 uM measured after 8 to 24 hrs by fluorescence assay; assay type: ADME, cell-based
How it was run: (§1)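 RGK cells (MNNG-induced mutant of rat RGM gastric mucosal line; DMEM/F12 1:1, 10% FCS, antibiotic-antimycotic) plated 2.5×10^6/well for 24 h. Pre-incubated 2 h with or without cytochalasin B (50 µM final), then given 2.5 µM compound in medium with 1% DMSO for 8 or 24 h. PBS-washed twice, lysed in DMSO. Fluorescence read at ex 430/em 650 nm and quantified against per-compound DMSO calibration. Mean ± SD of three replicates.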

[2] = Drug uptake in rat RGK1 cells at 2.5 uM measured after 8 to 24 hrs in presence of GLUT1 inhibitor cytochalasin B by fluorescence assay; assay type: ADME, cell-based; how it was run: as §1
[3] = Dark toxicity in human HeLa cells assessed as reduction in cell survival at 1 uM measured after 24 hrs by CCK8 assay; assay type: cell-based
How it was run: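 HeLa cells seeded 5×10^3/well, grown 24 h (37°C, 5% CO2), then given conjugate at 1.0 μM (final 1% DMSO) for 24 h. Washed twice with PBS, fresh medium added, kept without light (0 J cm⁻²). WST-8 (CCK-8) read at 450 nm 24 h later. Survival normalized to untreated wells; mean ± SD of six replicates.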

HeLa = assay: Phototoxicity against human HeLa cells assessed as reduction in cell survival up to 1 uM pretreated for 24 hrs followed by 16 J/cm2 irradiation with halogen lamp measured after 24 hrs by CCK8 assay; assay type: functional, cell-based
How it was run: (§2)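 HeLa, U251 (DMEM, 10% FCS) or RGK cells plated 5×10^3/well and grown 24 h. Conjugate added at 0.1–1 µM (final 1% DMSO) for 24 h. Cells PBS-washed twice, given fresh medium and irradiated with a 100 W halogen lamp (water jacket, λ >500 nm) to 16 J cm⁻². WST-8 absorbance read at 450 nm 24 h later; survival normalized to untreated wells. EC50 for 50% cell death. Mean ± SD of six replicates.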

U-251 = assay: Phototoxicity against human U251 cells assessed as reduction in cell survival at 0.2 to 1 uM pretreated for 24 hrs followed by 16 J/cm2 irradiation with halogen lamp measured after 24 hrs by CCK8 assay; assay type: functional, cell-based; how it was run: as §2
Rattus norvegicus = species: Rattus norvegicus; assay: Phototoxicity against rat RGK1 cells assessed as reduction in cell survival at 0.2 to 1 uM pretreated for 24 hrs followed by 16 J/cm2 irradiation with halogen lamp measured after 24 hrs by CCK8 assay; assay type: functional, cell-based; how it was run: as §2
[4] = n-Octanol/water partition co-efficient, log P of the compound by RP-TLC method; assay type: physicochemical
How it was run: (§3)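 Log P (n-octanol/water partition) determined by reverse-phase thin-layer chromatography.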

[5] = Lipophilicity, log P of the compound; assay type: physicochemical; conditions: octanol/water; how it was run: as §3

SMILES | Drug uptake [1] | Drug uptake [2] | Activity [3] | Activity (HeLa) | Activity (U-251) | Activity (Rattus norvegicus) | logP [4] | logP [5]
OC[C@H]1OC(O)[C@H](O)[C@@H](Sc2c(F)c(F)c(-c3c4nc(c(-c5c(F)c(F)c(F)c(F)c5F)c5ccc([nH]5)c(-c5c(F)c(F)c(F)c(F)c5F)c5nc(c(-c6c(F)c(F)c(F)c(F)c6F)c6ccc3[nH]6)C=C5)C=C4)c(F)c2F)[C@@H]1O (stereo partly specified) | Active | Not Active | Non-Toxic | Active | Active | Active | 6.21 | 
OCCOc1c(F)c(F)c(-c2c3nc(c(-c4c(F)c(F)c(OCCO)c(F)c4F)c4ccc([nH]4)c(-c4c(F)c(F)c(OCCO)c(F)c4F)c4nc(c(-c5c(F)c(F)c(F)c(F)c5F)c5ccc2[nH]5)C=C4)C=C3)c(F)c1F |  |  |  |  |  |  |  | 5.4
OC[C@H]1OC(O)[C@H](O)[C@@H](O)[C@@H]1Sc1c(F)c(F)c(-c2c3nc(c(-c4c(F)c(F)c(F)c(F)c4F)c4ccc([nH]4)c(-c4c(F)c(F)c(F)c(F)c4F)c4nc(c(-c5c(F)c(F)c(F)c(F)c5F)c5ccc2[nH]5)C=C4)C=C3)c(F)c1F (stereo partly specified) | Active | Not Active | Non-Toxic | Active | Active | Active | 6.3 | 
OCCOc1c(F)c(F)c(-c2c3nc(c(-c4c(F)c(F)c(OCCO)c(F)c4F)c4ccc([nH]4)c(-c4c(F)c(F)c(F)c(F)c4F)c4nc(c(-c5c(F)c(F)c(F)c(F)c5F)c5ccc2[nH]5)C=C4)C=C3)c(F)c1F |  |  |  |  |  |  |  | 6.5
OCCOc1c(F)c(F)c(-c2c3nc(c(-c4c(F)c(F)c(F)c(F)c4F)c4ccc([nH]4)c(-c4c(F)c(F)c(OCCO)c(F)c4F)c4nc(c(-c5c(F)c(F)c(F)c(F)c5F)c5ccc2[nH]5)C=C4)C=C3)c(F)c1F |  |  |  |  |  |  |  | 6.5
OC1O[C@H](CSc2c(F)c(F)c(-c3c4nc(c(-c5c(F)c(F)c(F)c(F)c5F)c5ccc([nH]5)c(-c5c(F)c(F)c(F)c(F)c5F)c5nc(c(-c6c(F)c(F)c(F)c(F)c6F)c6ccc3[nH]6)C=C5)C=C4)c(F)c2F)[C@@H](O)[C@H](O)[C@H]1O (stereo partly specified) | Active |  | Non-Toxic | Active | Active | Active | 6.5 | 
OC[C@H]1OC(O)[C@H](Sc2c(F)c(F)c(-c3c4nc(c(-c5c(F)c(F)c(F)c(F)c5F)c5ccc([nH]5)c(-c5c(F)c(F)c(F)c(F)c5F)c5nc(c(-c6c(F)c(F)c(F)c(F)c6F)c6ccc3[nH]6)C=C5)C=C4)c(F)c2F)[C@@H](O)[C@@H]1O (stereo partly specified) | Active | Not Active | Non-Toxic | inactive | inactive | inactive | 6.87 | 
OC[C@H]1OC(Sc2c(F)c(F)c(-c3c4nc(c(-c5c(F)c(F)c(F)c(F)c5F)c5ccc([nH]5)c(-c5c(F)c(F)c(F)c(F)c5F)c5nc(c(-c6c(F)c(F)c(F)c(F)c6F)c6ccc3[nH]6)C=C5)C=C4)c(F)c2F)[C@H](O)[C@@H](O)[C@@H]1O (stereo partly specified) | Active |  | Non-Toxic | Active | Active | Active | 6.05 | 
